Measurements pooled from the literature.
Protocols differ between the studies behind these lines. pIC50: −log10 of the molar value. ≈ marks a conversion by molar mass, not a printed value.
Organism: Salmonella enterica

Structure (SMILES)	test	test system	setting	quantity	value
CC1=NN(CNc2c(O)c(S(=O)(=O)O)cc3ccccc23)C(=O)C1=NNn1c(-c2ccccc2)nc2ccccc2c1=O	microbial growth, broth dilution	PARATYPHI	24 h	MIC	83.7 µM
CO[C@H]1/C=C/O[C@@]2(C)Oc3c(C)c(O)c4c(O)c(c(/C=N/N5CCN(C)CC5)c(O)c4c3C2=O)NC(=O)/C(C)=C\C=C\[C@H](C)[C@H](O)[C@@H](C)[C@@H](O)[C@@H](C)[C@H](OC(C)=O)[C@@H]1C	microbial growth	TYPHI		pIC50	6.92
CCn1cc(C(=O)O)c(=O)c2ccc(C)nc21	microbial growth	CHOLERAESUIS	20 h, pH 7.2	MIC	4 µg/mL
CC1=NN(CNc2ccccc2)C(=O)C1=NNn1c(-c2ccccc2)nc2ccccc2c1=O	microbial growth, broth dilution	PARATYPHI	24 h	MIC	221 µM
COc1cc(Cc2cnc(N)nc2N)cc(OC)c1OC	microbial growth	CHOLERAESUIS	20 h, pH 5.5	MIC	0.5 µg/mL
CO[C@H]1O[C@H](COC(c2ccccc2)(c2ccccc2)c2ccccc2)[C@@H](OC(=O)c2ccc(C(C)(C)C)cc2)[C@H](OC(=O)c2ccc(C(C)(C)C)cc2)[C@H]1OC(=O)c1ccc(C(C)(C)C)cc1	microbial killing, broth dilution	TYPHI		MBC	16 µg/mL (≈ 17.4 µM)
CO/N=C(\C(=O)N[C@@H]1C(=O)N2C(C(=O)O)=C(CSC(=O)c3ccco3)CS[C@H]12)c1csc(N)n1	microbial growth	CHOLERAESUIS	20 h, pH 7	MIC	1 µg/mL
CCCCCCCCCCCC(=O)OC[C@H]1O[C@@H](n2cc(C)c(=O)[nH]c2=O)C[C@@H]1OC(=O)c1ccc(C(C)(C)C)cc1	microbial killing, broth dilution	TYPHI		MBC	16 µg/mL (≈ 27.4 µM)
O=C1NN=C(N=Cc2ccccc2O)C1=NNn1c(-c2ccccc2)nc2ccccc2c1=O	microbial growth, broth dilution	PARATYPHI	24 h	MIC	55.4 µM
[H]/N=C(/N)N[C@H]1[C@H](O)[C@@H](O)[C@H](O[C@@H]2O[C@@H](C)[C@](O)(C=O)[C@H]2O[C@@H]2O[C@@H](CO)[C@H](O)[C@@H](O)[C@@H]2NC)[C@@H](N/C(N)=N\[H])[C@@H]1O	microbial growth	TYPHI		pIC50	5.09
CCCCCCCCCCCC(=O)OC[C@H]1O[C@@H](n2cc(C)c(=O)[nH]c2=O)C[C@@H]1O	microbial killing, broth dilution	TYPHI		MBC	8 µg/mL (≈ 18.8 µM)
